Source: PubChem BioAssay
LANA DNA inh – blocks KSHV LANA C-terminal domain binding to DNA. MBP-C-LANA/FAM-LBS DNA binding, fluorescence polarization. inhibition, % at 9 µM. 340,000 compounds, 0.078% hits;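 active = highest replicate inhibition at or above 60% at 9 µM, even if other replicates fall short; inactive = all replicates below 60% inhibition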;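 note: 0% = neutral control wells and 100% = 4 µM acridine orange control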
Keap1 Nrf2 FP – disrupts human Keap1 binding to Nrf2 peptide; Q14145; Keap1 Kelch-Nrf2 peptide fluorescence polarization, 1536-well; inhibition, % at 9.4 µM; 340,000 compounds, 0.15% hits; in the data active = inhibition above about 12%;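 note: human Keap1 Kelch domain with fluorescein labeled Nrf2 9mer peptide probe; 0% = neutral control wells and 100% = peptide positive control; higher means more block of Keap1 binding to Nrf2 peptide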
CAL PDZ FP-1 – inhibitors of human CAL PDZ peptide binding | purified CAL PDZ, TMR-peptide fluorescence polarization, 1 h | inhibition, % at 24.9 µM | 300,000 compounds, 0.92% hits;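 active = mean inhibition of at least 30% with at least half of replicates also reaching 30%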;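 note: 0% = DMSO neutral control and 100% = excess unlabeled competitor peptide PRC23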
APOBEC3A inh – inhibitors of human APOBEC3A DNA deaminase; AID 493011; 330,000 compounds, 0.41% hits; recombinant A3A, FAM/TAMRA ssDNA deamination fluorescence; inhibition, % at 20 µM; P31941;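 active = at least 40% inhibition at 20 µM here, with at most 30% in a related deaminase screen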;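 note: plate controls were A3A with DMSO for no effect and wells lacking A3A enzyme for full effect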
Target sequence (P31941 whole entry, looked up): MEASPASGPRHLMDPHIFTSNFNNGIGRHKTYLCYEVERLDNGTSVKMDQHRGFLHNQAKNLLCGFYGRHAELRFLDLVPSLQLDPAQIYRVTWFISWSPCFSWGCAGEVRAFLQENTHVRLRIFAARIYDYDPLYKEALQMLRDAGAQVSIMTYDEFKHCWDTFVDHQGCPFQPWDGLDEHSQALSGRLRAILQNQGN
A3G deaminase – blocks human APOBEC3G single-stranded DNA deamination; AID 493012; 330,000 compounds, 0.28% hits; recombinant A3G, ssDNA deamination FAM/TAMRA fluorescence; inhibition, % at 20 µM;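 active = inhibition of at least 40% at 20 µM, with no more than 30% in the related APOBEC3A deaminase screen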;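 note: plate controls were DMSO wells with A3G for no effect and wells lacking A3G enzyme for full effect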
CAL PDZ FP-2 – blocks peptide binding to human CAL PDZ domain; Q9HD26; purified CAL PDZ, TMR-peptide fluorescence polarization, 1 h; inhibition, % at 20 µM; 330,000 compounds, 0.02% hits; AID 504414;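 active = highest replicate inhibition of at least 40%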;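 note: plate controls were DMSO neutral control wells for no effect and unlabeled competitor peptide control wells for full effect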
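Material – purified CerCALP PDZ construct · Detection – FP readout, S and P plane fluorescence · Measure – percent inhibition from loss of millipolarization · Controls – unlabelled peptide for full inhibition, DMSO wells as neutral · Probe or stimulus – TMR-labelled reporter peptide T*-PRC34 bound in PDZ groove · Times – 1 h at RT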
A3G conf – confirmation of human APOBEC3G DNA deaminase inhibitors. 890 compounds, 72% hits. shares compounds with A3G deaminase. inhibition, % at 20 µM. recombinant A3G ssDNA deaminase, UDG/FAM-TAMRA fluorescence. AID 493152;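 active = inhibition reaching a set limit in any replicate at 20 µM, the limit being 80% of the first screen's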
UDG A3G counter – counter-screen for APOBEC3G inhibitors: E. coli UDG | shares compounds with A3G deaminase | UDG counterscreen, FAM/TAMRA oligo fluorescence | inhibition, % at 20 µM | 710 tested, under 10 active;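 active = compounds giving 40% or more inhibition at 20 µM in any one of the three replicates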;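 note: plate controls were DMSO wells with UDG and oligo for no effect and DMSO wells lacking both for full effect; inhibitors lower the FAM signal released by uracil excision and alkaline cleavage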
Target sequence (P12295 whole entry, looked up): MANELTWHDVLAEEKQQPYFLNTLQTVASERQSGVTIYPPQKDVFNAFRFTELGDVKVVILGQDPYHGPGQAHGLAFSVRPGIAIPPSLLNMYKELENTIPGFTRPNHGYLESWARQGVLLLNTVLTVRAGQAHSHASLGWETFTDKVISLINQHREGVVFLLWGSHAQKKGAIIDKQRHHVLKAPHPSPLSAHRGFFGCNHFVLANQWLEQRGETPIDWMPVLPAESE
* hit, by the source's call; x = not tested or not shown. Shown are actives, neighbours in structure and some others; about 1.7% of the full set was active somewhere.

SMILES	LANA DNA inh	Keap1 Nrf2 FP	CAL PDZ FP-1	APOBEC3A inh	A3G deaminase	CAL PDZ FP-2	A3G conf	UDG A3G counter
Cc1ccc(NNC(=O)c2ccno2)cc1C	-0.2	-1.7	-5.2	-3.9	42.3*	-0.7	39.1*	-3.0
Cc1nc(SCc2ccc(O)c([N+](=O)[O-])c2)c([N+](=O)[O-])[nH]1	0.8	0.5	-0.1	0.2	63.3*	-3.3	57.8*	-1.7
COC(=O)c1ccccc1NC(=S)N1CCC(N2CCCCC2)CC1	0.5	-4.3	x	0.9	-0.5	-0.8	x	x
O=[N+]([O-])c1ccc2c(c1)[nH]c(=S)n2-c1ccccc1	0.8	-1.6	-6.5	-0.6	41.0*	0.2	54.2*	-3.0
Cc1cc(C)n(CC(=O)N2CCCC(C(=O)c3cccc(OC(C)C)c3)C2)n1 (centres undefined)	2.3	0.1	0.8	1.6	-0.3	-0.5	x	x
Cc1ccc(C)c(NS(=O)(=O)c2ccc3[nH]c(=O)oc3c2)c1	0.8	1.7	-1.8	30.1	10.0	-0.6	x	x
Cn1c(=S)[nH]c2cccnc21	-0.4	-2.0	5.6	1.0	-3.7	-2.9	x	x
COc1ccc(C(=O)NCCC(C)C)cc1S(=O)(=O)N1CCOCC1	-0.6	-1.0	2.4	0.5	-0.9	-0.5	x	x
COCCCNC(=S)N(CCCO)Cc1cc2cc3c(cc2[nH]c1=O)OCO3	-0.1	-0.2	-3.7	-0.6	48.2*	-0.6	-0.3	-2.6
NCCNC(=O)c1c(O)c2cccc3c2n(c1=O)CCC3	-5.1	-2.9	-1.7	-5.0	-1.0	0.1	x	x
O=C(O)c1cccc(-n2sc3ccccc3c2=O)c1	-0.9	4.5	-1.1	-0.6	82.6*	1.5	90.8*	-1.6
NS(=O)(=O)c1ccc(NC(=O)c2cc(Cl)ccc2Cl)cc1	1.5	-1.7	0.0	-1.0	-5.7	-1.2	x	x
Cc1cccc(C)c1NC(=O)c1ccc([N+](=O)[O-])s1	-0.4	-1.0	-7.4	2.1	-1.2	-2.0	x	x
CC(C)CN(C(=O)COC(=O)CSc1ccc([N+](=O)[O-])cc1)C1CCS(=O)(=O)C1 (centres undefined)	0.9	-3.6	0.0	-5.1	-12.4	-0.1	x	x
O=C1C(Cl)=C(N2CCC(C(=O)O)CC2)C(=O)c2ccccc21	2.3	2.7	4.9	6.9	17.5	-1.1	x	x
CC(=O)c1nc(-c2ccccc2)sc1C	-0.4	-3.3	x	6.9	2.3	-0.2	x	x
CCCCn1c(-c2ccco2)n[nH]c1=S	-1.3	-4.6	-0.4	-2.0	63.1*	-1.0	65.6*	4.0
COCCN(C(=O)COC(=O)Cc1ccc(Cl)cc1Cl)c1c(N)n(Cc2ccccc2)c(=O)[nH]c1=O	0.1	-2.4	-3.4	7.2	43.2*	-2.1	-2.3	x
CN(c1ccc(OCC(=O)OCC(=O)Nc2ccccc2)cc1)S(=O)(=O)c1ccc(F)cc1	3.0	-2.1	1.8	1.2	-2.0	-4.3	x	x
CC(C)C(C(=O)Nc1nccs1)c1ccccc1 (centres undefined)	-0.9	-8.7	-0.3	2.9	48.1*	x	0.0	x
CCOC(=O)CSc1n[nH]c(=S)s1	-0.1	0.7	4.0	-1.6	86.9*	-1.9	72.0*	-0.5
O=C(CN1C(=O)S/C(=C/c2cccs2)C1=O)N1CCCC1	1.7	0.9	-3.6	-3.8	-5.3	-1.3	x	x
c1cc(SSc2ccncc2)ccn1	0.0	-4.6	-3.3	4.6	65.3*	1.7	70.9*	x
CC(=O)Nc1ccc(S(=O)(=O)N2CCN(c3ccc([N+](=O)[O-])cc3)CC2)cc1	2.6	-0.6	x	-0.3	-3.5	-0.6	x	x
CCOC(=O)c1sc(N/N=C/c2ccccc2)nc1C	-1.9	-6.7	-0.5	1.8	53.3*	0.7	63.9*	1.6
COc1cccc(/C=N/n2c(-c3cc(C)[nH]n3)n[nH]c2=S)c1	0.2	-4.2	-0.3	-2.7	49.0*	-0.2	82.5*	-2.4
CCN(CC)c1ccc(NC(=O)COc2ccccc2C)cc1S(=O)(=O)Nc1ccccc1OC	0.9	2.8	-6.9	3.9	49.7*	-1.3	61.3*	2.8
C=CCn1c(-c2csc3ccccc23)n[nH]c1=S	0.1	1.1	x	7.2	43.0*	-0.4	30.6	x
